Source: ChEMBL document CHEMBL1143253, “Strongylophorines: natural product inhibitors of hypoxia-inducible factor-1 transcriptional pathway” (J Med Chem, 2008)
Active and inactive are the calls of the source. The calls are words filed in the database; no cut-off is given here.

Columns and labels:
[1] = molecular target: T1, Hypoxia inducible factors; HIF-1-alpha, HIF-2-alpha (Homo sapiens, UniProt Q16665+Q99814); experiment: Inhibition of hypoxia-induced HIF1 transcriptional activation in human U251-HRE cells by luciferase reporter assay; type: cell-based
In short: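 Stably transfected U251 glioma cells carrying a luciferase reporter driven by three HRE copies, seeded 10000/well and grown 24 h. Compounds in 2-propanol were tested at 1–100 µM for 16 h at 1% O2/5% CO2/94% N2. Cells were lysed and Bright-Glo luminescence read, normalized to vehicle, with ≥15-fold hypoxic induction required. EC50 derived from dose–response; triplicate.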

[2] = molecular target: T1, Hypoxia inducible factors; HIF-1-alpha, HIF-2-alpha; experiment: Inhibition of hypoxia-induced HIF1 transcriptional activation in human U251-pGL3 cells at 30 uM by luciferase reporter assay; type: cell-based
In short: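 Counter-screen in U251-pGL3 cells, where firefly luciferase is driven by the SV40 promoter/enhancer, run in parallel with the HRE reporter assay. Cells incubated with compound under hypoxia (1% O2), then lysed and luciferase luminescence read. Data normalized to vehicle; triplicate.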

[3] = Decrease in protein expression of VEGF in human U251-HRE cells under hypoxic condition at 30 uM; type: functional, cell-based
In short: (§1)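 U251-HRE cells (1 × 10^5) plated in six-well plates, treated after 24 h for 4 h under hypoxia; normoxic and compound-free hypoxic lanes included. Lysis in PBS/0.1% NP-40 with sonication, 100 µg protein on 12.5% polyacrylamide gels. Probed with monoclonal anti-HIF-1α and anti-VEGF (1:500), β-tubulin (1:10000) loading control, HRP anti-mouse secondary, ECL detection.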

[4] = Decrease in protein expression of HIF1-alpha in human U251-HRE cells under hypoxic condition at 30 uM; type: functional, cell-based; in short: as §1
[5] = Cytotoxicity against human U251-HRE cells at 100 uM after 16 hrs by MTT assay; type: functional
In short: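 U251-HRE glioma cells seeded 10000/well, left 24 h, then exposed to compound 16 h at 37 °C under normoxia (the hypoxic arm ran 24 h in a hypoxic incubator). Medium replaced with fresh medium plus 20 µL MTT (1.5 mg/mL) for 3 h, formazan dissolved in DMSO, absorbance read at 570 nm. Percent cytotoxicity from treated vs control A570; triplicate, SE.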

MDA-MB-231 = experiment: Antiinvasive activity against human MDA-MB-231 cells; type: functional, cell-based

EC50 [1]	Activity [2]	EC50 (MDA-MB-231)	SMILES	Activity [3]	Activity [4]	inhibition at 100 µM [5]
8 µM	inactive		C[C@@]12CC[C@H]3[C@]4(CCC[C@]3(C)C(=O)OC4)[C@H]1CC[C@]1(C)Oc3ccc(O)cc3C[C@@H]21	Active	Active	17%
6 µM	inactive	16 µM	C[C@@]12CC[C@H]3[C@]4(CCC[C@]3(C)C(=O)OC4)[C@H]1CC[C@](C)(O)[C@H]2Cc1cc(O)ccc1O	Active	Active	
13 µM	inactive		C[C@@]12CC[C@H]3[C@](C)(CCC[C@]3(C)C(=O)O)[C@H]1CC[C@]1(C)Oc3ccc(O)cc3C[C@@H]21	Active	Active	
